Experimental data published in EPA's CvTdb concentration-time database.

Legend:
Rat [1] = experiment: concentration in plasma after dosing; settings: dosed: Perfluorodecanoic acid, 2 mg/kg, oral, Male, Harlan Sprague Dawley
Rat [2] = experiment: concentration in plasma after dosing; settings: dosed: Perfluorodecanoic acid, 2 mg/kg, iv, Male, F344
Rat [3] = experiment: concentration in kidney after dosing; settings: 1 h; dosed: Perfluorodecanoic acid; 10 mg/kg; oral; Female; Harlan Sprague Dawley
Rat [4] = experiment: concentration in liver after dosing; settings: 1848 h; dosed: Perfluorodecanoic acid; 10 mg/kg; oral; Male; Harlan Sprague Dawley
Rat [5] = experiment: concentration in kidney after dosing; settings: 1848 h; dosed: Perfluorodecanoic acid; 10 mg/kg; oral; Female; Harlan Sprague Dawley
Rat [6] = experiment: concentration in brain after dosing; settings: 1848 h; dosed: Perfluorodecanoic acid; 10 mg/kg; oral; Female; Harlan Sprague Dawley
Rat [7] = experiment: concentration in plasma after dosing; settings: dosed: dichloroacetic acid, 10 mg/kg, oral, Male, Harlan Sprague Dawley
Rat [8] = experiment: concentration in plasma after dosing; settings: 5 min; dosed: dichloroacetic acid; 10 mg/kg; oral; Male; Harlan Sprague Dawley
Rat [9] = experiment: concentration in plasma after dosing; settings: dosed: dichloroacetic acid, 100 mg/kg, oral, Male, F344
Rat [10] = experiment: concentration in plasma after dosing; settings: 40 min; dosed: dichloroacetic acid; 40 mg/kg; oral; Female; Harlan Sprague Dawley
Rat [11] = experiment: concentration in plasma after dosing; settings: 3 h; dosed: Primidone; 130 mg/kg; oral; Male; Harlan Sprague Dawley
Rat [12] = experiment: concentration in plasma after dosing; settings: 6 h; dosed: Primidone; 130 mg/kg; oral; Female; F344
Rat [13] = experiment: concentration in plasma after dosing; settings: dosed: Wyeth-14643, 2.0 mg/kg, iv, Male, Sprague-Dawley
Rat [14] = experiment: concentration in plasma after dosing; settings: dosed: Wyeth-14643, 5.0 mg/kg, oral, Male, Sprague-Dawley
Rat [15] = experiment: concentration in plasma after dosing; settings: dosed: Wyeth-14643, 5.0 mg/kg, oral, Male, Sprague-Dawley; remark: listed apart in the source
dog = settings: dosed: tetrachloroethylene, 142 ppm, inhalation, duration: 4 hr, male, beagle
In short: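 A PubMed search, classifier screening and manual review identified published in vivo toxicokinetic studies, which together with two structured collections supplied concentration-versus-time and amount-versus-time points. Points were mostly digitised from plot screenshots with WebPlotDigitizer, otherwise copied from tables. Dose, route, subject details and medium were hand-curated from each paper, and sampling and analytical methods are those of the sources, often unreported.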

Rat [16] = experiment: concentration in plasma after dosing; settings: 3 h; dosed: Thiodiglycolic Acid; 20 mg/kg; iv; Male; Harlan Sprague Dawley
Rat [17] = experiment: concentration in liver after dosing; settings: 3 h; dosed: Thiodiglycolic Acid; 20 mg/kg; iv; Female; Harlan Sprague Dawley
Rat [18] = experiment: concentration in thymus after dosing; settings: 5.333 h; dosed: Thiodiglycolic Acid; 20 mg/kg; iv; Male; Harlan Sprague Dawley
Rat [19] = experiment: concentration in thymus after dosing; settings: 10 h; dosed: Thiodiglycolic Acid; 20 mg/kg; iv; Male; F344
Rat [20] = experiment: concentration in thymus after dosing; settings: 2 h; dosed: Thiodiglycolic Acid; 20 mg/kg; iv; Female; Harlan Sprague Dawley
Rat [21] = experiment: concentration in thymus after dosing; settings: 20 min; dosed: Bis 2-Chloroethoxy Methane; 20 mg/kg; iv; Female; F344
Rat [22] = experiment: concentration in thymus after dosing; settings: 4 h; dosed: Bis 2-Chloroethoxy Methane; 20 mg/kg; iv; Male; F344
Rat [23] = experiment: concentration in liver after dosing; settings: 20 min; dosed: Bis 2-Chloroethoxy Methane; 20 mg/kg; iv; Female; F344
Rat [24] = experiment: concentration in heart after dosing; settings: 40 min; dosed: Bis 2-Chloroethoxy Methane; 20 mg/kg; iv; Male; F344
Rat [25] = experiment: concentration in heart after dosing; settings: 2 h; dosed: Bis 2-Chloroethoxy Methane; 20 mg/kg; iv; Male; F344
Rat [26] = experiment: concentration in liver after dosing; settings: 2 h; dosed: Bis 2-Chloroethoxy Methane; 20 mg/kg; iv; Male; F344
Rat [27] = experiment: concentration in heart after dosing; settings: 10 min; dosed: Bis 2-Chloroethoxy Methane; 20 mg/kg; iv; Female; F344
Rat [28] = experiment: concentration in liver after dosing; settings: 40 min; dosed: Bis 2-Chloroethoxy Methane; 20 mg/kg; iv; Male; F344
Rat [29] = experiment: concentration in thymus after dosing; settings: 6 h; dosed: Bis 2-Chloroethoxy Methane; 20 mg/kg; iv; Male; F344
Rat [30] = experiment: concentration in liver after dosing; settings: 3 h; dosed: Bis 2-Chloroethoxy Methane; 20 mg/kg; iv; Male; F344
Rat [31] = experiment: concentration in plasma after dosing; settings: 2 h; dosed: Di-n-butyl phthalate; 50 mg/kg; oral; Male; Sprague-Dawley
Rat [32] = experiment: concentration in plasma after dosing; settings: 15 h; dosed: Di-n-butyl phthalate; 100 mg/kg; oral; Male; Sprague-Dawley
Rat [33] = experiment: concentration in plasma after dosing; settings: 3 h; dosed: Di-n-butyl phthalate; 50 mg/kg; oral; Male; Sprague-Dawley
Rat [34] = experiment: concentration in plasma after dosing; settings: 10 h; dosed: Di-n-butyl phthalate; 50 mg/kg; oral; Male; Sprague-Dawley
Rat [35] = experiment: concentration in plasma after dosing; settings: 20 min; dosed: Di-n-butyl phthalate; 20 mg/kg; iv; Male; Sprague-Dawley
Rat [36] = experiment: concentration in plasma after dosing; settings: 0.5 h; dosed: Di-n-butyl phthalate; 100 mg/kg; oral; Male; Sprague-Dawley

O=C(O)C(F)(F)C(F)(F)C(F)(F)C(F)(F)C(F)(F)C(F)(F)C(F)(F)C(F)(F)C(F)(F)F [Perfluorodecanoic acid]
concentration in plasma (Rat [1]; 0.5 h): 2500 ng/mL | concentration in plasma (Rat [1]; 24 h): 7510 ng/mL | concentration in plasma (Rat [1]; 1848 h): 1090 ng/mL | concentration in plasma (Rat [2]; 5 min): 7130 ng/mL | concentration in plasma (Rat [2]; 192 h): 3040 ng/mL | concentration in kidney (Rat [3]): 22800 ng/g | concentration in liver (Rat [4]): 27600 ng/g | concentration in kidney (Rat [5]): 10100 ng/g | concentration in brain (Rat [6]): 752 ng/g

O=C(O)C(Cl)Cl [dichloroacetic acid]
concentration in plasma (Rat [7]; 2 min): 405 ng/mL | concentration in plasma (Rat [7]; 0.5 h): 274 ng/mL | concentration in plasma (Rat [8]): 430 ng/mL | concentration in plasma (Rat [9]; 5 min): 20900 ng/mL | concentration in plasma (Rat [9]; 2 h): 57500 ng/mL | concentration in plasma (Rat [10]): 10700 ng/mL

CCC1(c2ccccc2)C(=O)NC(=O)NC1=O [Phenobarbital]
concentration in plasma (Rat [11]): 1210 ng/mL | concentration in plasma (Rat [12]): 2330 ng/mL

Cc1cccc(Nc2cc(Cl)nc(SCC(=O)O)n2)c1C
concentration in plasma (Rat [13]; 0.5 h): 5100 ng/mL | concentration in plasma (Rat [13]; 3 h): 342 ng/mL | concentration in plasma (Rat [14]; 2 h): 3450 ng/mL | concentration in plasma (Rat [14]; 6 h): 742 ng/mL | concentration in plasma (Rat [15]; 2 h): 1920 ng/mL | concentration in plasma (Rat [15]; 6 h): 999 ng/mL

O=C(O)C(Cl)(Cl)Cl [trichloroacetic acid]
amount in urine after dosing (dog; 22 h): 8.68 mg | amount in urine after dosing (dog; 46 h): 3 mg | amount in urine after dosing (dog; 70 h): 1.93 mg

O=C(O)CSCC(=O)O [Thiodiglycolic Acid]
concentration in plasma (Rat [16]): 696 ng/mL | concentration in liver (Rat [17]): 94200 ng/g | concentration in thymus (Rat [18]): 471 ng/g | concentration in thymus (Rat [19]): 477 ng/g | concentration in thymus (Rat [20]): 2180 ng/g

ClCCOCOCCCl [Bis 2-Chloroethoxy Methane]
concentration in thymus (Rat [21]): 16300 ng/g | concentration in thymus (Rat [22]): 149 ng/g | concentration in liver (Rat [23]): 1330 ng/g | concentration in heart (Rat [24]): 7270 ng/g | concentration in heart (Rat [25]): 450 ng/g | concentration in liver (Rat [26]): 564 ng/g | concentration in heart (Rat [27]): 12100 ng/g | concentration in liver (Rat [28]): 3320 ng/g | concentration in thymus (Rat [29]): 19.5 ng/g | concentration in liver (Rat [30]): 104 ng/g

CCCCOC(=O)c1ccccc1C(=O)O [Mono-n-butyl phthalate]
concentration in plasma (Rat [31]): 3690 ng/mL | concentration in plasma (Rat [32]): 1250 ng/mL | concentration in plasma (Rat [33]): 3050 ng/mL | concentration in plasma (Rat [34]): 797 ng/mL | concentration in plasma (Rat [35]): 21300 ng/mL | concentration in plasma (Rat [36]): 29700 ng/mL
